A short description of assay [1]: Her2 expression decrease, cell viability multiplex – SKBR3 breast tumor cells, AlphaScreen, ATP viability, primary screen (AID 461;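 active = Her2 level under about 52% in both replicate screens, with viability over 70% of control, limit read from the data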;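 for Her2 level: lower value means less Her2 protein in the cells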;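 for viability: percent of carrier control wells set as 100% viability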). To be noted: SKBR3 Her2 protein level, 18-24 h, measured here: SKBR3 viability, ATP luminescence, at 10 µM.
Assay [2] deals with Receptor tyrosine-protein kinase erbB-2 (Homo sapiens) (UniProt P04626). The description is as above. To be noted: 18-24 h, at 10 µM, stronger effect = lower value.
Sequence of Receptor tyrosine-protein kinase erbB-2 (Homo sapiens) (P04626 whole entry, looked up): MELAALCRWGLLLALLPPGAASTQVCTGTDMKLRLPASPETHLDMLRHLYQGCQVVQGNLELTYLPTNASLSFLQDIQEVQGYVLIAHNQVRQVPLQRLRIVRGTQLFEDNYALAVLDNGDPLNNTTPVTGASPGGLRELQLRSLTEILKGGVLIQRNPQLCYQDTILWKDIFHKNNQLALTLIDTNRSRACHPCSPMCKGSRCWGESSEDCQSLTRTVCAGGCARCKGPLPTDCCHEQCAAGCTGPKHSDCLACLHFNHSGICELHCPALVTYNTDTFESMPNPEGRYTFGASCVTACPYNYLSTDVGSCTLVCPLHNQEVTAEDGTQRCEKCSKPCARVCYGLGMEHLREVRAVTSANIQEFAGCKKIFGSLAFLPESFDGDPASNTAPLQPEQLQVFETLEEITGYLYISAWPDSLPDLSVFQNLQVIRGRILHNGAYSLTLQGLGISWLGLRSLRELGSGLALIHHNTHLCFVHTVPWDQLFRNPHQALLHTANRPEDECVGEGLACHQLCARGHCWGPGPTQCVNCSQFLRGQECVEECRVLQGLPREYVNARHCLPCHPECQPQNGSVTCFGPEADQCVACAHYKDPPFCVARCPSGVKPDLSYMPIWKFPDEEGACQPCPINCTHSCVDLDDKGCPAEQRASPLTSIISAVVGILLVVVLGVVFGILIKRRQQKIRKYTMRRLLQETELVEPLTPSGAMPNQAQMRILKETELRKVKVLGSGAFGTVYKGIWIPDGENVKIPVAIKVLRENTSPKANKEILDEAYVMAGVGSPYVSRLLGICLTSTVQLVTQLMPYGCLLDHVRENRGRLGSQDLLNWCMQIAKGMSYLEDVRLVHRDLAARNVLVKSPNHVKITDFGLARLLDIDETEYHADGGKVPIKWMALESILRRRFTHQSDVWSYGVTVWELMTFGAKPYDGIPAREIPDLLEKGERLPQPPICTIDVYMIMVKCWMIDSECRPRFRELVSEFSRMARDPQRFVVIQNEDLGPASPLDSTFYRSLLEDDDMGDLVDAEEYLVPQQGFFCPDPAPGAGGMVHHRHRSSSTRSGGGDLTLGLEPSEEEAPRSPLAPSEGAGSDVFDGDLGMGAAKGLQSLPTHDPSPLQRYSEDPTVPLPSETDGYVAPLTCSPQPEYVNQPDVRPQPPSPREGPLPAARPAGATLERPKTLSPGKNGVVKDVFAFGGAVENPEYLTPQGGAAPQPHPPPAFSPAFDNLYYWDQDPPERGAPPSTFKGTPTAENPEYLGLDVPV
A short description of assay [3]: reduced viability of SK-BR-3 breast cancer cells – cell-based, 24 h, human, pilot screen (AID 572;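 active = viability at or below 10% of carrier control in both of two separate runs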;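 note: compound exposure lasted between 18 and 24 h rather than exactly 24 h; 100% = carrier-treated control wells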). The note with it: SK-BR-3 viability, CellTiter-Glo luminescence, at 10 µM, stronger effect = lower value. In general terms: In ATP-based viability assays light output follows the ATP content of the culture.
A short description of assay [4]: HUVEC growth inhibition – cell-based, human, primary screen (AID 575;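 active = viability at or below 30% in both replicate assays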;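 note: 100% = median of untreated cell wells with 0.1% DMSO on each plate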). To be noted: HUVEC proliferation, CellTiter-Glo luminescence, 72 h; at 10 µM; stronger effect = lower value. The method, boiled down: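 Timing: 72 h treatment at 37 °C; material: HUVEC primary cells; technique: CellTiter-Glo luminescence measuring cellular ATP; controls: vehicle and MePR control wells; measure: percent of median DMSO-control luminescence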

Assay [5] is described as follows: H69AR cell proliferation blockers – human, duplicate replicates, primary screen (AID 580;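 active = viability at or under a set limit in both replicates, limit being median viability minus 3 SD, cut at about 48% in these data, passing the limit was not always enough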;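 note: 100% = mean luminescence of untreated wells and 0% = no signal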). The note with it: H69AR lung tumor cells viability, ATP luminescence, 72 h; at 10 µM; stronger effect = lower value.
Assay [6] in a line: MRP1 drug-resistance reversers in H69AR cells – cell-based, doxorubicin co-treatment, pilot screen (AID 601;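 active = viability loss from added drug above about 55%, and viability with drug at most 40%, in both replicates, limit read from the data, passing the limit was not always enough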). The note with it: CellTiter-Glo, 72 h, at 10 µM; for differential viability (reversal): stronger effect = higher value.
Assay [7] in a line: yeast transport mutant growth inhibition pilot in 384-well plates, post-Golgi transport modulator project (AID 636; in the data active = inhibition above about 31%). The note with it: absorbance 615 nm, about 18 h, stronger effect = higher value.
A short description of assay [8]: growth suppression of yeast trafficking mutant, preliminary HTS, modulators of trafficking downstream of Golgi apparatus project, 1536-format plate, OD 615 nm (AID 637). The note with it: yeast transport mutant growth, absorbance 615 nm, 18 h; stronger effect = higher value.
The mark [9] stands for this setting: H69AR cells + 2 uM doxorubicin, measured here: viability with 2 uM doxorubicin, stronger effect = lower value.
[10] abbreviates: H69AR cells, compound alone cytotoxicity.

Calls of active or inactive are those of the source. Cut-off read from the data, not from the text of the source, unless noted: active = inhibition above about 30%; inactive = the rest.

Consider `CCCCC(O)(C(NC=O)C(=O)OC)C(F)(F)F` (stereo not given), for which the viability – broadly, a read-out of living cells in per cent, often relative to untreated cells – is 95.5% in assay [1]; 95.5% (inactive) in assay [3]; 108% (inactive) in assay [4]; 99.4% (inactive) in assay [5]; 95.7% in assay [6] (setting [9]); 99.4% in assay [6] (setting [10]). In addition, the Her2 level in assay [2] was 85% (inactive). The differential viability (reversal) in assay [6] (H69AR cells + 2 uM doxorubicin) was 3.77% (inactive). For the same molecule, the inhibition (commonly the change of the read-out against control, counted positive when it falls) was -2.27% (inactive) in assay [7] and 7.58% (inactive) in assay [8].
On to `Cc1noc(C)c1S(=O)(=O)NCCN1CCN(c2ccccc2)CC1`, for which the viability is 96% in assay [1]; 96% (inactive) in assay [3]; 96.4% (inactive) in assay [4]; 96.1% (inactive) in assay [5]; 92.7% in assay [6] (setting [9]); 96.1% in assay [6] (setting [10]). In addition, the Her2 level in assay [2] is 98.5% (inactive). For the same molecule, the differential viability (reversal) in assay [6] (H69AR cells + 2 uM doxorubicin) is 3.43% (inactive). Further, the inhibition in assay [7] and in assay [8] was -0.79% (inactive) each time.
`CCC(=O)N1CCCc2cc(S(=O)(=O)N3CCCc4ccccc43)ccc21`: the viability was 89.5% in assay [1]; 89.5% (inactive) in assay [3]; 87.2% (inactive) in assay [4]; 77.6% (inactive) in assay [5]; 81.5% in assay [6] (setting [9]); 77.6% in assay [6] (setting [10]). For the same molecule, the Her2 level in assay [2] was 76.5% (inactive). Moreover, the differential viability (reversal) in assay [6] (H69AR cells + 2 uM doxorubicin) is -3.92% (inactive). Besides, the inhibition in assay [7] is -2.76% (inactive); in assay [8], -2.1% (inactive).
For `CCCCC(CC)C(=O)Nc1ccc(Cl)cn1` (stereo not given), the viability in assay [1] was 103%; in assay [3], 103% (inactive); in assay [4], 98.3% (inactive); in assay [5] it was 94.3% (inactive); in assay [6] (setting [9]) it was 82.1%; in assay [6] (setting [10]), 94.3%. Further, the Her2 level in assay [2] is 102% (inactive). Moreover, in assay [6] (H69AR cells + 2 uM doxorubicin), the differential viability (reversal) is 12.2% (inactive). Besides, the inhibition in assay [7] is -5.47% (inactive); in assay [8], 1.97% (inactive).
As for `CCOc1ccc(C2CC(=O)NC3=C2C(=O)CCC3)cc1Cl` (stereo not given), the viability is 108% in assay [1]; 108% (inactive) in assay [3]; 88.4% (inactive) in assay [4]; 99.4% (inactive) in assay [5]; 85.2% in assay [6] (setting [9]); 99.4% in assay [6] (setting [10]). Further, the Her2 level in assay [2] is 97.5% (inactive). Further, in assay [6] (H69AR cells + 2 uM doxorubicin), the differential viability (reversal) was 14.2% (inactive). The inhibition in assay [7] is -4.21% (inactive); in assay [8] it was 0% (inactive).
Consider `CCCC(=O)Nc1nnc(Sc2ccc(N(C)C)cc2)s1`, for which the viability in assay [1] is 100%; in assay [3], 100% (inactive); in assay [4], 80.3% (inactive); in assay [5] it was 101% (inactive); in assay [6] (setting [9]), 85.4%; in assay [6] (setting [10]), 101%. For the same molecule, the Her2 level in assay [2] is 90% (inactive). Besides, the differential viability (reversal) in assay [6] (H69AR cells + 2 uM doxorubicin) was 15.3% (inactive). Besides, the inhibition in assay [7] was -5.2% (inactive); in assay [8], -8.73% (inactive).
On to `CC(=O)c1cc2c(=O)c3cc(C)ccc3oc2nc1C`, for which the viability in assay [1] was 102%; in assay [3], 102% (inactive); in assay [4], 68.4% (inactive); in assay [5], 72.5% (inactive); in assay [6] (setting [9]) it was 79.9%; in assay [6] (setting [10]) it was 72.5%. In addition, the Her2 level in assay [2] was 72.5% (inactive). In addition, the differential viability (reversal) in assay [6] (H69AR cells + 2 uM doxorubicin) is -7.35% (inactive). For the same molecule, the inhibition was -2.89% (inactive) in assay [7] and -1.43% (inactive) in assay [8].
Take `Cc1nn(C)cc1NC(=O)CCSc1nc(-c2ccco2)cc(C(F)(F)F)n1`: the viability in assay [1] was 90.5%; in assay [3] it was 90.5% (inactive); in assay [4], 102% (inactive); in assay [5] it was 87.3% (inactive); in assay [6] (setting [9]), 81.9%; in assay [6] (setting [10]) it was 87.3%. For the same molecule, the Her2 level in assay [2] was 104% (inactive). Besides, the differential viability (reversal) in assay [6] (H69AR cells + 2 uM doxorubicin) was 5.31% (inactive). The inhibition in assay [7] was -4.4% (inactive); in assay [8] it was 23.9% (inactive).
As to `CN1CCN(c2oc(COc3ccc(-c4ccccc4)cc3)nc2C#N)CC1`, the viability is 83.5% in assay [1]; 83.5% (inactive) in assay [3]; 66.3% (inactive) in assay [4]; 78.3% (inactive) in assay [5]; 60.5% in assay [6] (setting [9]); 78.3% in assay [6] (setting [10]). In assay [2], the Her2 level was 72.5% (inactive). Further, the differential viability (reversal) in assay [6] (H69AR cells + 2 uM doxorubicin) was 17.7% (inactive). In addition, the inhibition in assay [7] was -5.6% (inactive); in assay [8], 0.79% (inactive).
On to `COc1cccc(C(=O)Nc2ccc(C)cc2)c1`, for which the viability is 99% in assay [1]; 99% (inactive) in assay [3]; 84.6% (inactive) in assay [4]; 92.3% (inactive) in assay [5]; 88.3% in assay [6] (setting [9]); 92.3% in assay [6] (setting [10]). The Her2 level in assay [2] is 102% (inactive). The differential viability (reversal) in assay [6] (H69AR cells + 2 uM doxorubicin) was 3.96% (inactive). Besides, the results for the inhibition in assay [7] and in assay [8] were -3.47% (inactive) and -7.46% (inactive), respectively.
Consider `CCC(OC(=O)c1cccs1)C(=O)NCc1ccco1` (stereo not given), for which the viability is 103% in assay [1]; 103% (inactive) in assay [3]; 98.6% (inactive) in assay [4]; 91.4% (inactive) in assay [5]; 82% in assay [6] (setting [9]); 91.4% in assay [6] (setting [10]). In addition, the Her2 level in assay [2] was 93% (inactive). Further, the differential viability (reversal) in assay [6] (H69AR cells + 2 uM doxorubicin) is 9.38% (inactive). Besides, the inhibition is -2.86% (inactive) in assay [7] and 1.97% (inactive) in assay [8].
As for `CCc1nnc(NC(=O)c2ccc(S(=O)(=O)NCC(C)C)cc2)s1`, the viability in assay [1] was 92.5%; in assay [3] it was 92.5% (inactive); in assay [4], 100% (inactive); in assay [5], 98.3% (inactive); in assay [6] (setting [9]) it was 97.2%; in assay [6] (setting [10]), 98.3%. Moreover, the Her2 level in assay [2] is 89% (inactive). Also, the differential viability (reversal) in assay [6] (H69AR cells + 2 uM doxorubicin) is 1.11% (inactive). Further, the inhibition in assay [7] is -5.95% (inactive); in assay [8], 0.16% (inactive).
Consider `Cc1ccc(S(=O)(=O)Nc2nc3ccccc3nc2NCc2ccco2)cc1`, for which the viability was 114% in assay [1]; 114% (inactive) in assay [3]; 86.7% (inactive) in assay [4]; 22.5% (active) in assay [5]; 21.9% in assay [6] (setting [9]); 22.5% in assay [6] (setting [10]). Further, in assay [2], the Her2 level is 93.5% (inactive). The differential viability (reversal) in assay [6] (H69AR cells + 2 uM doxorubicin) was 0.645% (inactive). Moreover, the results for the inhibition in assay [7] and in assay [8] were -5.47% (inactive) and -6.51% (inactive), respectively.
On to `O=C(c1cnn2c(C(F)(F)F)cc(-c3ccco3)nc12)N1CCc2ccccc2C1`, for which the viability in assay [1] was 76%; in assay [3] it was 76% (inactive); in assay [4] it was 69.9% (inactive); in assay [5] it was 89.6% (inactive); in assay [6] (setting [9]), 85.7%; in assay [6] (setting [10]) it was 89.6%. Besides, the Her2 level in assay [2] was 112% (inactive). For the same molecule, in assay [6] (H69AR cells + 2 uM doxorubicin), the differential viability (reversal) was 3.92% (inactive). Besides, the figures for the inhibition in assay [7] and in assay [8] were -1.33% (inactive) and -9.37% (inactive), respectively.
As for `N#CC1=C(N)S[C@H](C(=O)C23CC4CC(CC(C4)C2)C3)[C@H]1c1ccncc1`, the viability is 81% in assay [1]; 81% (inactive) in assay [3]; 41% (inactive) in assay [4]; 93.7% (inactive) in assay [5]; 46.1% in assay [6] (setting [9]); 93.7% in assay [6] (setting [10]). In assay [2], the Her2 level was 79% (inactive). Besides, the differential viability (reversal) in assay [6] (H69AR cells + 2 uM doxorubicin) is 47.6% (inactive). Also, the values for the inhibition in assay [7] and in assay [8] were -2.8% (inactive) and 4.84% (inactive), respectively.
As to `COc1ccc2c(C(=O)CN(C)C3CCCCC3)c[nH]c2c1`, the viability is 115% in assay [1]; 115% (inactive) in assay [3]; 92.3% (inactive) in assay [4]; 64.7% (inactive) in assay [5]; 74.9% in assay [6] (setting [9]); 64.7% in assay [6] (setting [10]). For the same molecule, the Her2 level in assay [2] was 72.5% (inactive). Also, the differential viability (reversal) in assay [6] (H69AR cells + 2 uM doxorubicin) is -10.2% (inactive). Moreover, the inhibition in assay [7] was -0.92% (inactive); in assay [8] it was -0.81% (inactive).
